Calls of active or inactive are those of the source. No cut-off for these calls is given here.
Assays:
[1] = molecular target: Dual specificity mitogen-activated protein kinase kinase 2 (Homo sapiens) (UniProt P36507); experiment: Inhibition of full length human MEK2 (1 to 400 residues) expressed in mammalian expression system assessed as enzyme activity at 1 uM by KINOMEScan assay relative to control; parameters: scale not given: the % may be the effect or the level left
Procedure, shortened: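 In vitro ATP-site competition binding assay (KinomeScan) across a panel of 456 kinases. Compound was tested at 1 and 10 μM. The read-out is the binding inhibition score relative to control.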

[2] = molecular target: Vascular endothelial growth factor receptor 1 (Homo sapiens) (UniProt P17948); experiment: Inhibition of human FLT1 (781 to 1239 residues) expressed in bacterial expression system assessed as enzyme activity at 10 uM by KINOMEScan assay relative to control; parameters: scale not given: the % may be the effect or the level left
Procedure, shortened: (§1)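 In vitro ATP-site competition binding assay across a panel of 456 kinases, with compound tested at 1 and 10 μM.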

[3] = molecular target: Receptor-type tyrosine-protein kinase FLT3 (Homo sapiens) (UniProt P36888); experiment: Inhibition of human FLT3 (592 to 969 residues) expressed in bacterial expression system assessed as enzyme activity at 10 uM by KINOMEScan assay relative to control; parameters: scale not given: the % may be the effect or the level left; procedure, shortened: as §1
Receptor-type tyrosine-protein kinase FLT3 (Homo sapiens), sequence (P36888 whole entry, the tested form may be a part): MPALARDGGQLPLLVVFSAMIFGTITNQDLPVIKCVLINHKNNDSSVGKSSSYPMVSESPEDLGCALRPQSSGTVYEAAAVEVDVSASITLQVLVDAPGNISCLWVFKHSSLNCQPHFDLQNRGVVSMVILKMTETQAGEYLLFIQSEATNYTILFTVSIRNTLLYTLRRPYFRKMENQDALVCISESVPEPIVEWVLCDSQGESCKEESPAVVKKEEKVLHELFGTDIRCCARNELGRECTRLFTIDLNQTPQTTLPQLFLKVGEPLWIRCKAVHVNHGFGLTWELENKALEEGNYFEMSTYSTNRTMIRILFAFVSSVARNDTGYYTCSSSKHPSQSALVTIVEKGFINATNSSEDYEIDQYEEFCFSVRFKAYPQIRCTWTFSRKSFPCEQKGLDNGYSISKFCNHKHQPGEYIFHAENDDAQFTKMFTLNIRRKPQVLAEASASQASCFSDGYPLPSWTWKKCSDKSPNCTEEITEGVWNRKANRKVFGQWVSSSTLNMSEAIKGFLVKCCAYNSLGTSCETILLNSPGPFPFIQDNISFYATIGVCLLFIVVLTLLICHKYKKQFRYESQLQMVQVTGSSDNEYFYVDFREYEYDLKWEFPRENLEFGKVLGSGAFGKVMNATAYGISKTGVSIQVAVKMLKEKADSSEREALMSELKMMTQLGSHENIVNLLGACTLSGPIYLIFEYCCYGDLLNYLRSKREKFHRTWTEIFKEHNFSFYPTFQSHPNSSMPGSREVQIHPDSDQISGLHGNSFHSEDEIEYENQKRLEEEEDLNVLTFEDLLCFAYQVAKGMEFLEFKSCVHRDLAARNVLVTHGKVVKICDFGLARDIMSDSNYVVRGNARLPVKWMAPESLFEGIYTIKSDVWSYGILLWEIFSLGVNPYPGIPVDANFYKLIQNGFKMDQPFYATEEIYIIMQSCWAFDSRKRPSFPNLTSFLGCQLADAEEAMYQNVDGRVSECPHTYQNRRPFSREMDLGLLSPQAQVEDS

[4] = molecular target: Serine/threonine-protein kinase MARK2 (Homo sapiens) (UniProt Q7KZI7); experiment: Inhibition of MARK2 in human SKCO1 cells at 1 uM after 4 hrs using biotin labeled EVAVKIIDK probe by mass-spectrometric analysis relative to control; type: cell-based
[5] = molecular target: Small ribosomal subunit protein eS6 (Homo sapiens) (UniProt P62753); experiment: Binding affinity to RPS6 in human NCI-H23 cells at 1 uM by mass spectrometry based pull down assay; type: cell-based
[6] = molecular target: Membrane-associated progesterone receptor component 1 (Homo sapiens) (UniProt O00264); experiment: Binding affinity to PGRMC1 in human NCI-H23 cells at 1 uM by mass spectrometry based pull down assay; type: cell-based
[7] = molecular target: Clathrin heavy chain 1 (Homo sapiens) (UniProt Q00610); experiment: Binding affinity to CLTC in human NCI-H23 cells at 1 uM by mass spectrometry based pull down assay; type: cell-based
Clathrin heavy chain 1 (Homo sapiens), sequence (Q00610 whole entry): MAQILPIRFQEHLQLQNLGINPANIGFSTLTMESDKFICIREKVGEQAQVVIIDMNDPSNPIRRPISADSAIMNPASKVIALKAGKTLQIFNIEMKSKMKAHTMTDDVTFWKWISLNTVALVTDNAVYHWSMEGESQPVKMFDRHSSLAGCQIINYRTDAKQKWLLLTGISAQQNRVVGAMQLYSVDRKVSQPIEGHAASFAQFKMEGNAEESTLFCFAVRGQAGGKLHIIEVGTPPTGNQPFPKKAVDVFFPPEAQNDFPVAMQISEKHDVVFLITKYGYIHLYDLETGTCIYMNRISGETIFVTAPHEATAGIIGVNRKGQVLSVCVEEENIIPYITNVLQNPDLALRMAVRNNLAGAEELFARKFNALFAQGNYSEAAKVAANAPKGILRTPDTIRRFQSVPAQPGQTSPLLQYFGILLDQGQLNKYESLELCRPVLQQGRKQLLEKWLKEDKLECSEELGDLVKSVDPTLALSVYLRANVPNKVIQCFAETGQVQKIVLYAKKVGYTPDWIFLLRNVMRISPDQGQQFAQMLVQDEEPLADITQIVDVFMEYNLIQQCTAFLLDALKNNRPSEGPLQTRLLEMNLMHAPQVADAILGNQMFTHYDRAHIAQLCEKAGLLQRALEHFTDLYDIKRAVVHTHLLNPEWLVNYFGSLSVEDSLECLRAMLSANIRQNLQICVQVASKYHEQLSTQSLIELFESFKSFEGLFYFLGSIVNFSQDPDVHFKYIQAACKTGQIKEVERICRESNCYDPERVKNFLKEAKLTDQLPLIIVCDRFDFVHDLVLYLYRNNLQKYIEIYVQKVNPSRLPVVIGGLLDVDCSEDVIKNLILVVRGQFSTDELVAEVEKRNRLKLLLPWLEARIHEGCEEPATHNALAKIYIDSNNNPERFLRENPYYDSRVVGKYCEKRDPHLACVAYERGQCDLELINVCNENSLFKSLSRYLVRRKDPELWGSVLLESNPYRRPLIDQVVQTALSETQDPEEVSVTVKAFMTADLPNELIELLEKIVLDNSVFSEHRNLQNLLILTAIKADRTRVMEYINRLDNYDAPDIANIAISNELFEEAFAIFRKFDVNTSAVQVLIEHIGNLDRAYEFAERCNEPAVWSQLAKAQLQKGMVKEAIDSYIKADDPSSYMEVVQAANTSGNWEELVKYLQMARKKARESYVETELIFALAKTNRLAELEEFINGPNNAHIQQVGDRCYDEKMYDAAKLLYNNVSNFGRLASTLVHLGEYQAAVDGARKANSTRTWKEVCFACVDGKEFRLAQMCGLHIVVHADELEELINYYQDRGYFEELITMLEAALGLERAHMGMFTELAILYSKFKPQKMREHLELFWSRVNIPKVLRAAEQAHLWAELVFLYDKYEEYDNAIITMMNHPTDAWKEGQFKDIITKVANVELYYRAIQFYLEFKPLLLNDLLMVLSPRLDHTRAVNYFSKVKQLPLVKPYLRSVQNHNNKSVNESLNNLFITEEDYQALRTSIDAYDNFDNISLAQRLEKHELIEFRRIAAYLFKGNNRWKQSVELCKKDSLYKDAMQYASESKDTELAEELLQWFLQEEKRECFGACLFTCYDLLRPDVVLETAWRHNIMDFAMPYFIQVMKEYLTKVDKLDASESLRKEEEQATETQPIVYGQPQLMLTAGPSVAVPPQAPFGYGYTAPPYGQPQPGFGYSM

[8] = molecular target: Phosphoribosylformylglycinamidine synthase (Homo sapiens) (UniProt O15067); experiment: Binding affinity to PFAS in human NCI-H23 cells at 1 uM by mass spectrometry based pull down assay; type: cell-based
[9] = molecular target: RNA-binding protein 3 (Homo sapiens) (UniProt P98179); experiment: Binding affinity to RBM3 in human NCI-H23 cells at 1 uM by mass spectrometry based pull down assay; type: cell-based
RNA-binding protein 3 (Homo sapiens), sequence (P98179 whole entry): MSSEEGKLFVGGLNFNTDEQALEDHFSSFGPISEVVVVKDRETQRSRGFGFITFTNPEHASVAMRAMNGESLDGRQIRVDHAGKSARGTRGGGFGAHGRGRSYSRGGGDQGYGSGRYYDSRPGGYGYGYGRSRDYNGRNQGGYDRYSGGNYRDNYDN

[10] = molecular target: Bifunctional glutamate/proline--tRNA ligase (Homo sapiens) (UniProt P07814); experiment: Binding affinity to EPRS in human NCI-H23 cells at 1 uM by mass spectrometry based pull down assay; type: cell-based
[11] = molecular target: F-actin-capping protein subunit beta (Homo sapiens) (UniProt P47756); experiment: Binding affinity to CAPZB in human NCI-H23 cells at 1 uM by mass spectrometry based pull down assay; type: cell-based
F-actin-capping protein subunit beta (Homo sapiens), sequence (P47756 whole entry, the tested form may be a part): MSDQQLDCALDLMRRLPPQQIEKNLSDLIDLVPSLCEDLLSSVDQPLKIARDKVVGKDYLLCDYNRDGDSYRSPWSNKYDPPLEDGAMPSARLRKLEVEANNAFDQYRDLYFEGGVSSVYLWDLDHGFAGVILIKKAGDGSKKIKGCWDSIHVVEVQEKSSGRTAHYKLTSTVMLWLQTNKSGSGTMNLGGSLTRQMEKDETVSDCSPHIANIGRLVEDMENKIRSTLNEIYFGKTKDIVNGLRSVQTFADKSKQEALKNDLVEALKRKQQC

[12] = molecular target: Glyoxalase domain-containing protein 4 (Homo sapiens) (UniProt Q9HC38); experiment: Binding affinity to GLOD4 in human NCI-H23 cells at 1 uM by mass spectrometry based pull down assay; type: cell-based
[13] = molecular target: Multifunctional protein CAD (Homo sapiens) (UniProt P27708); experiment: Binding affinity to CAD in human NCI-H23 cells at 1 uM by mass spectrometry based pull down assay; type: cell-based
[14] = molecular target: Methylosome protein WDR77 (Homo sapiens) (UniProt Q9BQA1); experiment: Binding affinity to WDR77 in human NCI-H23 cells at 1 uM by mass spectrometry based pull down assay; type: cell-based
Methylosome protein WDR77 (Homo sapiens), sequence (Q9BQA1 whole entry): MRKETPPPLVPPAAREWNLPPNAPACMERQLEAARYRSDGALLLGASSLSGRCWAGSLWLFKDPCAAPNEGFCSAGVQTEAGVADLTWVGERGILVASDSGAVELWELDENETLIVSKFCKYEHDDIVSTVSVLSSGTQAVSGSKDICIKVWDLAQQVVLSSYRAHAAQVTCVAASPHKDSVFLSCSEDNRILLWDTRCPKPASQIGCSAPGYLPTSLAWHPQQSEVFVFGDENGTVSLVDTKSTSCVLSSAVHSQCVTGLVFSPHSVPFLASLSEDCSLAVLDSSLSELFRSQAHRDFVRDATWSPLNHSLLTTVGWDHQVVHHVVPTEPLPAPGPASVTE

[15] = molecular target: Reticulon-4 (Homo sapiens) (UniProt Q9NQC3); experiment: Binding affinity to RTN4 in human NCI-H23 cells at 1 uM by mass spectrometry based pull down assay; type: cell-based
[16] = molecular target: Fructose-2,6-bisphosphatase TIGAR (Homo sapiens) (UniProt Q9NQ88); experiment: Binding affinity to TIGAR in human NCI-H23 cells at 1 uM by mass spectrometry based pull down assay; type: cell-based
[17] = molecular target: Tropomyosin alpha-3 chain (Homo sapiens) (UniProt P06753); experiment: Binding affinity to TPM3 in human NCI-H358 cells at 1 uM by mass spectrometry based pull down assay; type: cell-based
[18] = molecular target: T1, 80S Ribosome (Homo sapiens) (UniProt P08865+P42677+P62753+P15880+P23396+P61247+P62701+P22090+P46782+P62081+P62241+P46781+P46783+P62280+P25398+P62277+P62263+P62841+P62244+P62249+P08708+P62269+P39019+P60866+P63220+P62266+P62847+P62851+P62854+P62979+P62857+P62273+P62861+P39023+P36578+P46777+Q02878+P18124+P62424+P62917+P32969+P27635+P62906+P62913+P30050+P26373+P40429+P50914+P61313+P18621+Q07020+Q02543+P84098+P46778+P35268+P62829+P62750+P83731+P61254+P61353+P46776+P46779+P47914+P62888+P62899+P62910+P49207+P42766+P18077+Q9Y3U8+P83881+P61927+P61513+P63173+P62891+P62945+P05388+P05386); experiment: Binding affinity to RPS5 in human NCI-H358 cells at 1 uM by mass spectrometry based pull down assay; type: cell-based
[19] = molecular target: E3 ubiquitin-protein ligase HUWE1 (Homo sapiens) (UniProt Q7Z6Z7); experiment: Binding affinity to HUWE1 in human NCI-H358 cells at 1 uM by mass spectrometry based pull down assay; type: cell-based
[20] = molecular target: Interleukin-1 receptor-associated kinase 1 (Homo sapiens) (UniProt P51617); experiment: Binding affinity to IRAK1 in human NCI-H358 cells at 1 uM by mass spectrometry based pull down assay; type: cell-based
[21] = molecular target: Cancer-related nucleoside-triphosphatase (Homo sapiens) (UniProt Q9BSD7); experiment: Binding affinity to NTPCR in human NCI-H358 cells at 1 uM by mass spectrometry based pull down assay; type: cell-based
[22] = system: NCI-H358; experiment: Binding affinity to PSMA7 in human NCI-H358 cells at 1 uM by mass spectrometry based pull down assay; type: cell-based
[23] = molecular target: T-complex protein 1 subunit theta (Homo sapiens) (UniProt P50990); experiment: Binding affinity to CCT8 in human NCI-H358 cells at 1 uM by mass spectrometry based pull down assay; type: cell-based
[24] = molecular target: Calponin-2 (Homo sapiens) (UniProt Q99439); experiment: Binding affinity to CNN2 in human NCI-H358 cells at 1 uM by mass spectrometry based pull down assay; type: cell-based
[25] = molecular target: Tensin-3 (Homo sapiens) (UniProt Q68CZ2); experiment: Binding affinity to TNS3 in human NCI-H358 cells at 1 uM by mass spectrometry based pull down assay; type: cell-based
Tensin-3 (Homo sapiens), sequence (Q68CZ2 whole entry): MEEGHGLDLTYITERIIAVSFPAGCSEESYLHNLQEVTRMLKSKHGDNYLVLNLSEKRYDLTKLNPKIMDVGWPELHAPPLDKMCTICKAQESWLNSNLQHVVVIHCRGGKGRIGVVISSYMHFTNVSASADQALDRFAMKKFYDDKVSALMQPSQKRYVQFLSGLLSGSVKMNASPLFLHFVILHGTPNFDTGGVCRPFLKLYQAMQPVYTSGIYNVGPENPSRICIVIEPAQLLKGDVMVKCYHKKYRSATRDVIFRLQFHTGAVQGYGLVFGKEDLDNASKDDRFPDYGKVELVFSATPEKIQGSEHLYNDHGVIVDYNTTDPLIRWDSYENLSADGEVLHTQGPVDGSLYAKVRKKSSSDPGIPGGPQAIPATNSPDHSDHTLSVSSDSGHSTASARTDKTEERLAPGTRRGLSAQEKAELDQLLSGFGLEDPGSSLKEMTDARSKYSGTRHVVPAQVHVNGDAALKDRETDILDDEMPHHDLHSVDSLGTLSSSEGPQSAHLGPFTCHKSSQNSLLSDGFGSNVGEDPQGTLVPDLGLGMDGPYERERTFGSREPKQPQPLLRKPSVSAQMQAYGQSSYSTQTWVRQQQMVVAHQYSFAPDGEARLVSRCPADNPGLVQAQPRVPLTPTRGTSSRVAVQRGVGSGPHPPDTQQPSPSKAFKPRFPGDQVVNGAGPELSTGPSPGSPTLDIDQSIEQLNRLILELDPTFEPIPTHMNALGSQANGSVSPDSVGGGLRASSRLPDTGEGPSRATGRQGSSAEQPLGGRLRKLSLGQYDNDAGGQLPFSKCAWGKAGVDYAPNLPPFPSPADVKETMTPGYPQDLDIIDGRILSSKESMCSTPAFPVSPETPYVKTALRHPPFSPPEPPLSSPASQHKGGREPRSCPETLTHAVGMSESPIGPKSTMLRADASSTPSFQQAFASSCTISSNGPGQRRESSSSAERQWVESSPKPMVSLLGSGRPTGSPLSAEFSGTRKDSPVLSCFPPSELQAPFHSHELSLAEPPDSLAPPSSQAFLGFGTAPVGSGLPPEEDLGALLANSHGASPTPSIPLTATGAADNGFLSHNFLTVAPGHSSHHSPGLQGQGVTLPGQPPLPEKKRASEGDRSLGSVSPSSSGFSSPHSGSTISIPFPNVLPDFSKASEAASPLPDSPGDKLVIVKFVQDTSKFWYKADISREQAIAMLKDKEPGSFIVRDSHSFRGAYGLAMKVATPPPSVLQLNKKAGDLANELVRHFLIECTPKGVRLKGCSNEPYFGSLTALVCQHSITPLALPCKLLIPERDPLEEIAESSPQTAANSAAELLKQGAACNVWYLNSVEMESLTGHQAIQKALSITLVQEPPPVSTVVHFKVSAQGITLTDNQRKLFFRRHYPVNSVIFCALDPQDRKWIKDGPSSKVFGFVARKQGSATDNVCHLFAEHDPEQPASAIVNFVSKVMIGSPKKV

[26] = molecular target: T1, 80S Ribosome (Homo sapiens); experiment: Binding affinity to RPL9 in human NCI-H358 cells at 1 uM by mass spectrometry based pull down assay; type: cell-based
[27] = molecular target: ADP-ribosylation factor 5 (Homo sapiens) (UniProt P84085); experiment: Binding affinity to ARF5 in human NCI-H358 cells at 1 uM by mass spectrometry based pull down assay; type: cell-based
ADP-ribosylation factor 5 (Homo sapiens), sequence (P84085 whole entry): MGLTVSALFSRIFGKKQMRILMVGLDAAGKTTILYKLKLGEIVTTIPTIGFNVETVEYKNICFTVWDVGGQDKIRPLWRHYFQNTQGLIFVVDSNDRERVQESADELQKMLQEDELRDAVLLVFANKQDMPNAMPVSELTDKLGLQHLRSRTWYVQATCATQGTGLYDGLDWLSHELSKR

SMILES: COc1cc(O)c2c(c1)/C=C/C[C@H](O)[C@H](O)C(=O)/C=C\C[C@H](C)OC2=O
- Activity [1]: 0.75%
- Activity [2]: 0.5%
- Activity [3]: 0.55%

SMILES: C=CC(=O)Nc1ccccc1Nc1nc(Nc2ccc(N3CCN(C)CC3)cc2)ncc1Cl
- inhibition [4]: -5.7%

SMILES: C=CC(=O)Nc1ccccc1Nc1nc(Nc2ccc(N3CCN(CCOCCOCCOCCNC(=O)CCCC[C@@H]4SC[C@@H]5NC(=O)N[C@@H]54)CC3)cc2)ncc1Cl
- Activity [5]: Active
- Activity [6]: Active
- Activity [7]: Active
- Activity [8]: Active
- Activity [9]: Active
- Activity [10]: Active
- Activity [11]: Active
- Activity [12]: Active
- Activity [13]: Active
- Activity [14]: Active
- Activity [15]: Active
- Activity [16]: Active
- Activity [17]: Active
- Activity [18]: Active
- Activity [19]: Active
- Activity [20]: Active
- Activity [21]: Active
- Activity [22]: Active
- Activity [23]: Active
- Activity [24]: Active
- Activity [25]: Active
- Activity [26]: Active
- Activity [27]: Active

From ChEMBL document CHEMBL4118021, “Studies of TAK1-centered polypharmacology with novel covalent TAK1 inhibitors” (Bioorg Med Chem, 2017)
